This is a sample that favours compounds with a hit; in the whole collection about 2.1% have one here.
Runt-SMMHC FRET: inhibitors of RUNX1 Runt–CBFb-SMMHC binding, primary screen, biochemical, FRET, Cerulean-Runt, Venus-CBFb-SMMHC, uHTS; 220,000 compounds, 0.74% hits; AID 1434, 2008; inhibition, % at 20 µM; Cerulean-Runt/Venus-CBFb-SMMHC FRET ratio 530/480, 1 h;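 active = mean inhibition across duplicate retests at 20 µM reaching about 50%, limit read from the data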;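 note: inhibitors lower the FRET ratio by blocking Runt binding to CBFb-SMMHC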
Target sequence (Q01196 whole entry, looked up): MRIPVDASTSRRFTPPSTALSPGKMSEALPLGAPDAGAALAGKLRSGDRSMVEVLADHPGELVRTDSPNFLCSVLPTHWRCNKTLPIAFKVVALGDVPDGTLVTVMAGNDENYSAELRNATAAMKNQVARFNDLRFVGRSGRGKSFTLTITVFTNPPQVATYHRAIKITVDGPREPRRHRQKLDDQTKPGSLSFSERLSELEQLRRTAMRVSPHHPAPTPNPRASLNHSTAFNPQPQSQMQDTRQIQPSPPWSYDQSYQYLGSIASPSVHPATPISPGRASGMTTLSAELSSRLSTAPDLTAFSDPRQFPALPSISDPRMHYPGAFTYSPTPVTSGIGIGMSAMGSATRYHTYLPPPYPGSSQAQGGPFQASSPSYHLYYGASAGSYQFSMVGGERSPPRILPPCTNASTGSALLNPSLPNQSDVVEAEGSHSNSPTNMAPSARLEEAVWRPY
Target sequence (Q13951 whole entry, looked up): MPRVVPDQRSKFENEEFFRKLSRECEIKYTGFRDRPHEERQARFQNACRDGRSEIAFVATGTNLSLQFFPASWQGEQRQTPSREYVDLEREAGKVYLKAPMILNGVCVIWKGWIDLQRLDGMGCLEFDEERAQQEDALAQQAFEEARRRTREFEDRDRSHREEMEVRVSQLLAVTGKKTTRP
RanGTP-Impb inh: inhibitors of RanGTP-importin-beta interaction, primary screen, biochemical, FRET, CFP-Ran, YFP-importin-beta, homogeneous; Ran GTPase (GTP-bound) - importin-beta complex; cell-free CFP-Ran/YFP-importin-beta FRET ratio; inhibition, % (test concentration not listed); 300,000 compounds, 1.1% hits;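 active = more than half of the replicate wells show a fall in the fluorescence ratio signal beyond about 16%, limit read from the data, passing the limit was not always enough; inconclusive = exactly half of the replicate wells pass the set limit; inactive = fewer than half of replicates pass the limit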
Hck Nef HTS: inhibitors of Nef-activated human Hck kinase, primary screen, biochemical, Z-Lyte FRET, 384-well, Hck-YEEI; Recombinant Hck-YEEI plus Nef, Z-Lyte FRET kinase assay; inhibition, % at 20 µM; 220,000 compounds, 0.68% hits; AID 463187, 2010;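 active = Hck-Nef kinase inhibition above about 50%, limit read from the data; inactive = inhibition below that limit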
Runt-CBFb FRET: inhibitors of RUNX1 Runt–CBFb binding, primary screen, biochemical, FRET, Cerulean-Runt, Venus-CBFb, uHTS. Runt-related transcription factor 1 (Homo sapiens) + Core-binding factor subunit beta …. Cerulean-Runt/Venus-CBFb FRET ratio 530/480, 1 h. inhibition, % at 20 µM. 220,000 compounds, 0.46% hits. AID 1496, 2009;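 active = inhibition over about 50% at 20 µM in the single-dose screen, limit read from the data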
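Measured by: fluorescence energy transfer, 422 nm excitation, 530/480 nm emission; test system: Cerulean-tagged RUNX1 Runt domain (FRET donor) fusion protein; buffer or medium: Tris pH 7.5 buffer with BSA; compound: one dose, 20 µM compound, 1% DMSO; times: two 1 h room-temperature incubations shielded from light; benchmarks: unlabeled CBFb 5 µM, positive control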
p97 inhibitor: inhibitors of human p97 ATPase, primary screen, biochemical; Transitional endoplasmic reticulum ATPase (Homo sapiens), P55072; recombinant p97 ATPase, Kinase-Glo ATP luminescence, 3 h; inhibition, % at 8 µM; 220,000 compounds, 0.42% hits; in the data active = inhibition above about 15%
TbHK1 inh: Trypanosoma brucei hexokinase 1 inhibitors, primary screen, biochemical, G6PDH-coupled NADH absorbance, MLSCN library; hexokinase 1 [Trypanosoma brucei]; recombinant TbHK1, G6PDH-coupled NADH A340; inhibition, % at 10 µM; 220,000 compounds, 0.11% hits;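 active = inhibition of 50% or more in the single-dose primary screen; inactive = inhibition below 50%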
G6PDH ctr: Leuconostoc G6PDH inhibition, confirmation, counter-screen for TbHK1 inhibitor project, biochemical, DPI cherry-picked compounds, single concentration; shares compounds with TbHK1 inh; purified G6PDH, NADH absorbance, 1 h; inhibition, % at 10 µM; 210 compounds, 7% hits;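 active = at least 50% inhibition in the glucose-6-phosphate dehydrogenase coupled counterscreen; inconclusive = no clear call, values can overlap the other calls; inactive = inhibition below 50%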
TbHK1 rescreen: TbHK1 inhibitor retest, confirmation, biochemical, DPI cherry-picked primary actives. inhibition, % at 10 µM. 210 compounds, 10% hits. shares compounds with TbHK1 inh. AID 2560, 2010. recombinant TbHK1, G6PDH-coupled NADH A340 absorbance;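 active = inhibition of at least 50% in both of the two screening runs; inconclusive = at least 50% in one run, below 50% in the other; inactive = inhibition below 50% in both runs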
Each line names hits and unclear results; the compound was inactive in the other large screens (follow-up assays come after a bar, where shown).

CCC1Oc2ccccc2N(CC(=O)Nc2ccccc2OC)C1=O (configuration not stated)	TbHK1 inh 51 | G6PDH ctr inactive | TbHK1 rescreen inactive
CCN(CC)S(=O)(=O)c1ccc(C(=O)NC2=C(C(=O)OC)SCC2)cc1	TbHK1 inh 55 | G6PDH ctr inactive | TbHK1 rescreen inactive
COc1cc(C2C(C#N)=C(N)Oc3cc(N(C)C)ccc32)cc2c1OCO2 (configuration not stated)	RanGTP-Impb inh 27, TbHK1 inh 59 | G6PDH ctr inactive | TbHK1 rescreen inactive
NC(=O)C1CCN(C(=O)c2cc(S(=O)(=O)N3CCOCC3)c(Cl)cc2Cl)CC1	TbHK1 inh 68.5 | G6PDH ctr inactive | TbHK1 rescreen inactive
Cc1ccc(CNC(=O)CCS(=O)(=O)c2ccc(Br)cc2)cc1	TbHK1 inh 68.3 | G6PDH ctr inactive | TbHK1 rescreen 79.2
CCOC(=O)N1CCN(C(=O)CN(Cc2ccccc2)S(C)(=O)=O)CC1	none
COc1cc(/C=C(\C#N)c2nc3c(s2)CCCC3)ccc1O	TbHK1 inh 54 | G6PDH ctr inactive | TbHK1 rescreen 88
Cc1ccc2sc(C)[n+](CCCS(=O)(=O)[O-])c2c1	none
C[C@]12CCC3C(CC=C4C[C@@H](O)CC[C@@]43C)C1CCC2[C@]1(C)CCC(=O)O1 (some centres not stated)	none
COc1ccc(CCNC(=O)C2CCCCC2C(=O)O)cc1OC (configuration not stated)	TbHK1 inh 58.7 (no result: RanGTP-Impb inh) | G6PDH ctr inactive | TbHK1 rescreen inactive
O=C(c1cc(F)c(F)cc1Cl)N1CCN(c2ncccn2)CC1	none (no result: Runt-SMMHC FRET, Hck Nef HTS, Runt-CBFb FRET, p97 inhibitor, TbHK1 inh)
Cc1ccc(-c2nnc3c4ccccc4c(C)nn23)cc1NC(=O)CN1CCOCC1	TbHK1 inh 51 | G6PDH ctr inactive | TbHK1 rescreen inactive
Cn1c(-c2ccc(Cl)nc2)nc2cc(Cl)ccc21	none (no result: Runt-SMMHC FRET, Hck Nef HTS, Runt-CBFb FRET, p97 inhibitor, TbHK1 inh)
COc1cc(-c2n[nH]c(=S)n2-c2ccc(C)cc2)cc(OC)c1OC	none
O=[N+]([O-])c1cc(/C=N\Nc2nccs2)ccc1O	TbHK1 inh 50 | G6PDH ctr inactive | TbHK1 rescreen 56
Cc1csc2c(=O)sc(NC(=O)c3ccc(F)cc3)nc12	none
COc1ccccc1-c1nnn(CC#N)n1	TbHK1 inh 52 | G6PDH ctr inactive | TbHK1 rescreen inactive
Cc1cccc(NC(=O)N2CCC(NC(=O)C3CCCCC3)CC2)c1	none (no result: Runt-SMMHC FRET, Hck Nef HTS, Runt-CBFb FRET, p97 inhibitor, TbHK1 inh)
Nc1cc(Cl)nnc1Cl	none
CCCCn1c(NC(=S)Nc2ccccc2)nc2ccccc21	TbHK1 inh 62 | G6PDH ctr inactive | TbHK1 rescreen inactive
C=CCNC(=O)CC(C)C(CCCCC)C(=O)O (configuration not stated)	TbHK1 inh 50 | G6PDH ctr inactive | TbHK1 rescreen inactive
O=C1SCCC1NS(=O)(=O)c1ccc([N+](=O)[O-])cc1 (configuration not stated)	none (no result: Runt-SMMHC FRET, Hck Nef HTS, Runt-CBFb FRET, p97 inhibitor, TbHK1 inh)
Cc1cccc(NC(=S)NNC(=O)c2cc3c(s2)CCC(C)C3)c1C (configuration not stated)	TbHK1 inh 70.6 | G6PDH ctr inactive | TbHK1 rescreen inactive
O=C(O)/C=C\C(=O)Nc1ccc(F)c(F)c1F	none
O=C(COc1ccc(S(=O)(=O)N2CCOCC2)cc1)NCc1ccccn1	none (no result: Runt-SMMHC FRET, Hck Nef HTS, Runt-CBFb FRET, p97 inhibitor, TbHK1 inh)
COC(=O)C1=C(NC(=O)c2ccc(C)c(C)c2)CCS1	TbHK1 inh 57 | G6PDH ctr inactive | TbHK1 rescreen inactive
CC(O)c1nc2ccc(Cc3ccc4nc(C(C)O)[nH]c4c3)cc2[nH]1 (configuration not stated)	TbHK1 inh 55 | G6PDH ctr inactive | TbHK1 rescreen inactive
CC(=O)Nc1ccc(/C=N/NC(=O)c2cccc(S(=O)(=O)N3CCOCC3)c2)cc1	none
CSCCC(C)N1CCC(Oc2ccc(C(=O)N3CCCC3)cc2)CC1 (configuration not stated)	none (no result: Runt-SMMHC FRET, Hck Nef HTS, Runt-CBFb FRET, p97 inhibitor, TbHK1 inh)
CC(C)(C)OC(=O)NCC(=O)NCC(=O)OCc1ccccc1	TbHK1 inh 53 | G6PDH ctr inactive | TbHK1 rescreen inactive
O=C(COc1ccc(Br)cc1)NNC(=S)NC(=O)c1ccccc1[N+](=O)[O-]	TbHK1 inh 60.9 | G6PDH ctr inactive | TbHK1 rescreen inactive
CC1=C(C(=O)Nc2ccccc2C(=O)NC2CCC(C)CC2)SCCO1 (configuration not stated)	none (no result: Runt-SMMHC FRET, Hck Nef HTS, Runt-CBFb FRET, p97 inhibitor, TbHK1 inh)
Nc1nonc1-c1nc2ccccc2n1CC(=O)N/N=C\c1ccc(-c2ccc(Cl)cc2)o1	TbHK1 inh 52.2 | G6PDH ctr 108.5 | TbHK1 rescreen inactive
Clc1ccc(-c2nnc(NC3=NCCCCC3)o2)cc1	TbHK1 inh 50 | G6PDH ctr inactive | TbHK1 rescreen inactive
O=C(O)CCNC1CCCCC1	none
CCCn1c(SCC(=O)Nc2ccccc2CC)nnc1C(C)C	TbHK1 inh 65 | G6PDH ctr inactive | TbHK1 rescreen inactive
CNc1nc(-c2ccccc2)[n+](-c2ccc(C)cc2)s1	Runt-SMMHC FRET 56, TbHK1 inh 61 | G6PDH ctr inactive | TbHK1 rescreen 85
C=CCNc1sc(C(=O)c2ccccc2)c(N)c1C#N	none
Cc1nn(Cc2ccc(C(=O)NC(C)(C)C)o2)c(C)c1Br	TbHK1 inh 50 | G6PDH ctr inactive | TbHK1 rescreen inactive
COc1ccc(N(CC(=O)NC2CCCCC2)C(=O)CCC(=O)Nc2nc(C)cs2)cc1OC	none (no result: Runt-SMMHC FRET, Hck Nef HTS, Runt-CBFb FRET, p97 inhibitor, TbHK1 inh)
CN1CCCN(C(=O)c2cc(=O)[nH]c3ccccc23)c2nc3ccccc3nc21	none
COC(=O)[C@]1(CC(C)C)N[C@H](c2ccc(-c3ccc(F)cc3)c(OC)c2)[C@@H]2C(=O)N(C)C(=O)[C@@H]21	none (no result: Runt-SMMHC FRET, Hck Nef HTS, Runt-CBFb FRET, p97 inhibitor, TbHK1 inh)
NC(=O)SC/C(=N\S(=O)(=O)c1ccccc1)Nc1ccccc1	TbHK1 inh 58 (no result: RanGTP-Impb inh) | G6PDH ctr inactive | TbHK1 rescreen inactive
COC(=O)NCCOC(=O)N(O)c1ccc(Br)cc1	TbHK1 inh 57 (no result: RanGTP-Impb inh) | G6PDH ctr inactive | TbHK1 rescreen inactive

Source: PubChem BioAssay
